Measurements reported in ChEMBL document CHEMBL1799942, “Design, synthesis and antifungal activities of novel 1,2,4-triazole derivatives” (2011).
Converted amounts (≈) assume the structure as drawn.

Columns and labels:
Format in all cases: functional
[1] = system: Trichophyton rubrum; assay: Antifungal activity against Trichophyton rubrum after 7 days by micro-broth dilution method; conditions: 168 h
In short: (§1)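 Broth microdilution following the NCCLS yeast reference method (M27-A2), run on clinical isolates of filamentous fungi. Compounds were dissolved in DMSO, serially diluted in growth medium, inoculated and incubated at 35 °C. Growth was read at 7 days. MIC80 is the first well with about 80% less growth than the drug-free well.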

[2] = system: Nannizzia gypsea; assay: Antifungal activity against Microsporum gypseum after 7 days by micro-broth dilution method; conditions: 168 h; in short: as §1
[3] = Antifungal activity against Fonsecaea compacta by micro-broth dilution method; in short: as §1
[4] = system: Candida parapsilosis; assay: Antifungal activity against Candida parapsilosis ATCC 0306392 by micro-broth dilution method; conditions: Lodderomyces parapsilosis
In short: (§2)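 Micro-broth dilution per NCCLS M27-A2. The C. parapsilosis strain is the ATCC 0306392 quality-control standard tested in each assay; the C. tropicalis strain is a clinical isolate. Compounds were in DMSO, serially diluted in growth medium, inoculated and incubated at 35 °C. MIC80 is the first well with about 80% growth reduction relative to the drug-free well.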

[5] = system: Candida albicans; assay: Antifungal activity against Candida albicans ATCC Y0109 after 24 hrs by micro-broth dilution method; conditions: ATCC Y0109, 24 h
In short: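 Micro-broth dilution per NCCLS M27-A2 on the quality-control standard strain ATCC Y0109, included in each assay. Compounds were dissolved in DMSO, serially diluted in growth medium, inoculated and incubated at 35 °C, with growth read at 24 h. MIC80 is the first well showing roughly 80% growth reduction versus the drug-free well.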

[6] = system: Cryptococcus neoformans; assay: Antifungal activity against Cryptococcus neoformans ATCC BLS108 after 72 hrs by micro-broth dilution method; conditions: ATCC BLS108, 72 h
In short: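 NCCLS M27-A2 microdilution on the ATCC BLS108 quality-control strain, tested in every assay. Compounds were taken up in DMSO, serially diluted in growth medium, inoculated and incubated at 35 °C. Growth was scored at 72 h. MIC80 is the first well with about 80% lower growth than the drug-free control well.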

[7] = system: Candida tropicalis; assay: Antifungal activity against Candida tropicalis by micro-broth dilution method; in short: as §2
[8] = system: Aspergillus fumigatus; assay: Antifungal activity against Aspergillus fumigatus after 7 days by micro-broth dilution method; conditions: 168 h; in short: as §1

Q: Which results are given for `CCCC(=O)Nc1ccc(N2CCN(CC(O)(Cn3cncn3)c3ccc(F)cc3F)CC2)cc1` (racemic)?
A: MIC80 [1]: 0.0625 µg/mL (≈ 0.129 µM); MIC80 [2]: 0.0625 µg/mL (≈ 0.129 µM); MIC80 [3]: 0.25 µg/mL (≈ 0.516 µM); MIC80 [4]: 0.0156 µg/mL (≈ 0.0322 µM); MIC80 [5]: 0.00097 µg/mL (≈ 0.002 µM); MIC80 [6]: 0.25 µg/mL (≈ 0.516 µM); MIC80 [7]: 0.0625 µg/mL (≈ 0.129 µM); MIC80 [8]: 4 µg/mL (≈ 8.26 µM)

Q: Which MIC80 [1] does the source give for `CC(C)C(=O)Nc1ccc(N2CCN(CC(O)(Cn3cncn3)c3ccc(F)cc3F)CC2)cc1` (racemic) here?
A: 0.25 µg/mL (≈ 0.516 µM)

Q: And the MIC80 [2]?
A: 0.0625 µg/mL (≈ 0.129 µM)

Q: And the MIC80 [3]?
A: 0.25 µg/mL (≈ 0.516 µM)

Q: And the MIC80 [4]?
A: 0.0156 µg/mL (≈ 0.0322 µM)

Q: And the MIC80 [5]?
A: 0.0039 µg/mL (≈ 0.00805 µM)

Q: What about the MIC80 [6] of the same compound?
A: 1 µg/mL (≈ 2.06 µM)

Q: What about the MIC80 [7] of the same compound?
A: 0.0156 µg/mL (≈ 0.0322 µM)

Q: What about the MIC80 [8] of the same compound?
A: 4 µg/mL (≈ 8.26 µM)

Q: For `CCCCC(=O)Nc1ccc(N2CCN(CC(O)(Cn3cncn3)c3ccc(F)cc3F)CC2)cc1` (racemic), which MIC80 [1] is on record?
A: 0.0625 µg/mL (≈ 0.125 µM)

Q: And the MIC80 [2]?
A: 0.25 µg/mL (≈ 0.501 µM)

Q: What about the MIC80 [3] of the same compound?
A: 0.25 µg/mL (≈ 0.501 µM)

Q: What about the MIC80 [4] of the same compound?
A: 0.0625 µg/mL (≈ 0.125 µM)

Q: And the MIC80 [5]?
A: 0.0156 µg/mL (≈ 0.0313 µM)

Q: And the MIC80 [6]?
A: 0.25 µg/mL (≈ 0.501 µM)

Q: What about the MIC80 [7] of the same compound?
A: 0.0625 µg/mL (≈ 0.125 µM)

Q: What about the MIC80 [8] of the same compound?
A: 1 µg/mL (≈ 2.01 µM)

Q: Which MIC80 [1] does the source give for `CCCCCC(=O)Nc1ccc(N2CCN(CC(O)(Cn3cncn3)c3ccc(F)cc3F)CC2)cc1` (racemic) here?
A: 0.0625 µg/mL (≈ 0.122 µM)

Q: And the MIC80 [2]?
A: 0.0625 µg/mL (≈ 0.122 µM)

Q: And the MIC80 [3]?
A: 1 µg/mL (≈ 1.95 µM)

Q: And the MIC80 [4]?
A: 0.25 µg/mL (≈ 0.488 µM)

Q: What about the MIC80 [5] of the same compound?
A: 0.0156 µg/mL (≈ 0.0304 µM)

Q: And the MIC80 [6]?
A: 1 µg/mL (≈ 1.95 µM)

Q: And the MIC80 [7]?
A: 0.25 µg/mL (≈ 0.488 µM)

Q: What about the MIC80 [8] of the same compound?
A: > 64 µg/mL

Q: Which MIC80 [1] does the source give for `CC(C)(C)C(=O)Nc1ccc(N2CCN(CC(O)(Cn3cncn3)c3ccc(F)cc3F)CC2)cc1` (racemic) here?
A: 0.0039 µg/mL (≈ 0.00782 µM)

Q: What about the MIC80 [2] of the same compound?
A: 0.0156 µg/mL (≈ 0.0313 µM)

Q: What about the MIC80 [3] of the same compound?
A: 1 µg/mL (≈ 2.01 µM)

Q: And the MIC80 [4]?
A: 0.0156 µg/mL (≈ 0.0313 µM)

Q: And the MIC80 [5]?
A: 0.0156 µg/mL (≈ 0.0313 µM)

Q: And the MIC80 [6]?
A: 0.25 µg/mL (≈ 0.501 µM)

Q: What about the MIC80 [7] of the same compound?
A: 0.0156 µg/mL (≈ 0.0313 µM)

Q: And the MIC80 [8]?
A: 16 µg/mL (≈ 32.1 µM)

Q: With `CCCCCCC(=O)Nc1ccc(N2CCN(CC(O)(Cn3cncn3)c3ccc(F)cc3F)CC2)cc1` (racemic) as the compound, how does the MIC80 [1] read?
A: 0.0039 µg/mL (≈ 0.00741 µM)

Q: What about the MIC80 [2] of the same compound?
A: 0.0039 µg/mL (≈ 0.00741 µM)

Q: What about the MIC80 [3] of the same compound?
A: 0.0625 µg/mL (≈ 0.119 µM)

Q: And the MIC80 [4]?
A: 0.0156 µg/mL (≈ 0.0296 µM)

Q: What about the MIC80 [5] of the same compound?
A: 0.00097 µg/mL (≈ 0.00184 µM)

Q: What about the MIC80 [6] of the same compound?
A: 0.0625 µg/mL (≈ 0.119 µM)

Q: What about the MIC80 [7] of the same compound?
A: 0.0156 µg/mL (≈ 0.0296 µM)

Q: What about the MIC80 [8] of the same compound?
A: > 64 µg/mL

Q: With `CCCCCCCC(=O)Nc1ccc(N2CCN(CC(O)(Cn3cncn3)c3ccc(F)cc3F)CC2)cc1` (racemic) as the compound, how does the MIC80 [1] read?
A: 0.0625 µg/mL (≈ 0.116 µM)

Q: What about the MIC80 [2] of the same compound?
A: 0.0156 µg/mL (≈ 0.0289 µM)

Q: And the MIC80 [3]?
A: 1 µg/mL (≈ 1.85 µM)

Q: And the MIC80 [4]?
A: 0.0625 µg/mL (≈ 0.116 µM)

Q: And the MIC80 [5]?
A: 0.0156 µg/mL (≈ 0.0289 µM)

Q: And the MIC80 [6]?
A: 0.0625 µg/mL (≈ 0.116 µM)

Q: And the MIC80 [7]?
A: 0.0625 µg/mL (≈ 0.116 µM)

Q: What about the MIC80 [8] of the same compound?
A: 1 µg/mL (≈ 1.85 µM)

Q: Which results are given for `CCCCCCCCCC(=O)Nc1ccc(N2CCN(CC(O)(Cn3cncn3)c3ccc(F)cc3F)CC2)cc1` (racemic)?
A: MIC80 [1]: 0.0625 µg/mL (≈ 0.11 µM); MIC80 [2]: 0.0156 µg/mL (≈ 0.0274 µM); MIC80 [3]: 1 µg/mL (≈ 1.76 µM); MIC80 [4]: 1 µg/mL (≈ 1.76 µM); MIC80 [5]: 0.0156 µg/mL (≈ 0.0274 µM); MIC80 [6]: 0.0625 µg/mL (≈ 0.11 µM); MIC80 [7]: 0.25 µg/mL (≈ 0.44 µM); MIC80 [8]: 1 µg/mL (≈ 1.76 µM)

Q: With `CCCCCCCCCCCC(=O)Nc1ccc(N2CCN(CC(O)(Cn3cncn3)c3ccc(F)cc3F)CC2)cc1` (racemic) as the compound, how does the MIC80 [1] read?
A: 0.0625 µg/mL (≈ 0.105 µM)

Q: What about the MIC80 [2] of the same compound?
A: 0.0156 µg/mL (≈ 0.0261 µM)

Q: And the MIC80 [3]?
A: 0.25 µg/mL (≈ 0.419 µM)

Q: And the MIC80 [4]?
A: 0.25 µg/mL (≈ 0.419 µM)

Q: What about the MIC80 [5] of the same compound?
A: 0.0625 µg/mL (≈ 0.105 µM)

Q: What about the MIC80 [6] of the same compound?
A: 0.0625 µg/mL (≈ 0.105 µM)

Q: What about the MIC80 [7] of the same compound?
A: 1 µg/mL (≈ 1.68 µM)

Q: And the MIC80 [8]?
A: 1 µg/mL (≈ 1.68 µM)

Q: For `CCCCCCCCCCCCCCCC(=O)Nc1ccc(N2CCN(CC(O)(Cn3cncn3)c3ccc(F)cc3F)CC2)cc1` (racemic), which MIC80 [1] is on record?
A: 0.25 µg/mL (≈ 0.383 µM)

Q: And the MIC80 [2]?
A: 0.25 µg/mL (≈ 0.383 µM)

Q: What about the MIC80 [3] of the same compound?
A: 4 µg/mL (≈ 6.13 µM)

Q: And the MIC80 [4]?
A: 1 µg/mL (≈ 1.53 µM)

Q: And the MIC80 [5]?
A: 0.25 µg/mL (≈ 0.383 µM)

Q: What about the MIC80 [6] of the same compound?
A: 16 µg/mL (≈ 24.5 µM)

Q: And the MIC80 [7]?
A: 1 µg/mL (≈ 1.53 µM)

Q: What about the MIC80 [8] of the same compound?
A: > 64 µg/mL

Q: Which MIC80 [1] does the source give for `CC(=O)Nc1ccc(N2CCN(CC(O)(Cn3cncn3)c3ccc(F)cc3F)CC2)c(F)c1` (racemic) here?
A: 0.25 µg/mL (≈ 0.527 µM)

Q: And the MIC80 [2]?
A: 1 µg/mL (≈ 2.11 µM)

Q: And the MIC80 [3]?
A: 0.25 µg/mL (≈ 0.527 µM)

Q: And the MIC80 [4]?
A: 0.0625 µg/mL (≈ 0.132 µM)

Q: And the MIC80 [5]?
A: 0.0625 µg/mL (≈ 0.132 µM)

Q: And the MIC80 [6]?
A: 1 µg/mL (≈ 2.11 µM)

Q: And the MIC80 [7]?
A: 0.0625 µg/mL (≈ 0.132 µM)

Q: And the MIC80 [8]?
A: 4 µg/mL (≈ 8.43 µM)

Q: For `O=C(CCl)Nc1ccc(N2CCN(CC(O)(Cn3cncn3)c3ccc(F)cc3F)CC2)c(F)c1` (racemic), which MIC80 [1] is on record?
A: 0.0625 µg/mL (≈ 0.123 µM)

Q: What about the MIC80 [2] of the same compound?
A: 0.0156 µg/mL (≈ 0.0307 µM)

Q: And the MIC80 [3]?
A: 0.0625 µg/mL (≈ 0.123 µM)

Q: What about the MIC80 [4] of the same compound?
A: 0.0156 µg/mL (≈ 0.0307 µM)

Q: And the MIC80 [5]?
A: 0.0039 µg/mL (≈ 0.00766 µM)

Q: What about the MIC80 [6] of the same compound?
A: 0.0625 µg/mL (≈ 0.123 µM)

Q: What about the MIC80 [7] of the same compound?
A: 0.0156 µg/mL (≈ 0.0307 µM)

Q: What about the MIC80 [8] of the same compound?
A: 1 µg/mL (≈ 1.96 µM)
